Screening results as filed in PubChem BioAssay.
The list is not random: actives were taken first. Their share in the collection is about 4%.
MPTP block – permeability transition pore inhibition | isolated mouse mitochondria, Ca2+ swelling absorbance, 30 min | inhibition, % at 10 µM | hit rate 1.4% among 360,000 | AID 602449;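 active = inhibition of 50% or more, scaled per plate between neutral and stimulator controls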
TAAR1 antag – human TAAR1 antagonism. inhibition, % at 3 µM. AID 624466. Q96RJ0. CHO RD-HGA16 TAAR1, Fluo-8 calcium fluorescence, antagonist. hit rate 1.5% among 360,000;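 active = inhibition above a per-plate cutoff, the mean inhibition of test compounds on that plate plus 3 SD, cut at about 49% in these data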
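Test system: CHO RD-HGA16 cells bearing hTAAR1 | Reagent: β-PEA, EC80 | Compound dosing: 3 µM, single point | Schedule: Dye loading 75 min at 37 °C, then 30 min room temperature | Signal: Calcium fluorescence with Fluo-8 | Evaluation: Percent inhibition of PEA-evoked calcium signal, max/basal emission ratio | Control set: DMSO-only wells and EC80 β-PEA-stimulated wells | Repeats: Singlicate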
DAGLB inhibitor – blocks human DAGLB lipase activity; hit rate 0.059% among 340,000; AID 504411; inhibition, % at 5.17 µM; HEK293T DAGLB membrane lysate, EnzChek fluorogenic substrate; in the data active = inhibition above about 34%
Target sequence (Q8NCG7 whole entry, looked up): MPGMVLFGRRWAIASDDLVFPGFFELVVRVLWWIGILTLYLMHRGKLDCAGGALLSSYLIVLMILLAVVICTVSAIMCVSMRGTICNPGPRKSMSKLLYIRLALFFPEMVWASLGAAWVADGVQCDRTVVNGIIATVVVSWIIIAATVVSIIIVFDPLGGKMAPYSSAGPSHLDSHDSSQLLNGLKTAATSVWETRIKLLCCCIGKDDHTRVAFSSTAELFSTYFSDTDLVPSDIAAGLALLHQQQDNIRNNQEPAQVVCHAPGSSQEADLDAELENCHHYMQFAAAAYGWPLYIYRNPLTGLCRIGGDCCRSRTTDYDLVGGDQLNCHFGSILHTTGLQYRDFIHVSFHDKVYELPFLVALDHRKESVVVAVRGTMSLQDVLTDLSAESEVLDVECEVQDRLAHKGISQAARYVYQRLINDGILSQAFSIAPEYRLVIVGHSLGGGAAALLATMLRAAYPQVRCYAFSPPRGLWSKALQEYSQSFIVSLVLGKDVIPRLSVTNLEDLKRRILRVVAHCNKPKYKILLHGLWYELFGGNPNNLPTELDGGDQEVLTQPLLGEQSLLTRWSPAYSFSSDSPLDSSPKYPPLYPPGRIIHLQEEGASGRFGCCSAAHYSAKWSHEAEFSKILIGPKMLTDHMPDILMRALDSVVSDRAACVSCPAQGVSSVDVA
GPR7 antagonist – antagonists of human GPR7 (neuropeptides B/W receptor 1). P48145. GPR7-expressing cells, fluorescence antagonist assay. inhibition, % at 4.4 µM. hit rate 1.1% among 290,000. AID 1861; in the data active = inhibition above about 16%, passing the limit was not always enough;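 note: cells stimulated with the agonist NPW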
TAAR1 ag – agonists of human TAAR1 | hit rate 0.99% among 360,000 | AID 624467 | Q96RJ0 | CHO RD-HGA16 TAAR1, Fluo-8 calcium fluorescence; vehicle wells 0%, saturating PEA agonist 100% | activation, % at 3 µM;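 active = activation above the mean activation of all test compounds in the run plus 3 SD, cut at about 38% in these data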
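Benchmarks: low control DMSO, high control PEA (EC100); System: CHO RD-HGA16 cells carrying human TAAR1 plus Gα16; Detection: Fluo-8 fluorescence, 5 s baseline then 140 s kinetic read; Schedule: 17-24 h plating, Fluo-8 75 min 37 °C, 30 min RT; Read-out basis: % activation from peak over basal fluorescence ratio, DMSO-to-PEA scaled.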
GPR7 antag conf – human GPR7 antagonism, confirmation assay; GPR7-expressing cells, calcium fluorescence antagonist mode; inhibition, % at 4.4 µM; shares compounds with GPR7 antagonist; hit rate 52% among 2,400; in the data active = inhibition above about 24%;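 note: stimulated with the GPR7 agonist NPW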
MCHR1 antag – antagonizes human MCHR1, a GPR7 antagonist counter-screen | shares compounds with GPR7 antagonist | MCHR1-expressing cells, fluorescence antagonist assay | inhibition, % at 4.4 µM | hit rate 62% among 2,400 | AID 2148; in the data active = inhibition above about 22%
Large screens that a line does not name were inactive (follow-up assays come after a bar, where shown).

O=C(Nc1ccc2c(c1)OCO2)c1cc(C2CCCCN2S(=O)(=O)c2cccs2)on1 (centres undefined)	none (no result: DAGLB inhibitor, GPR7 antagonist)
Cc1ccc(NC(=O)Cn2ncc(Cl)c(Cl)c2=O)cc1S(=O)(=O)N1CCCCC1	none (no result: GPR7 antagonist)
COc1ccc(OCc2n(CC(=O)OC3CC(C)CCC3C(C)C)c3ccccc3[n+]2C)cc1 (centres undefined)	GPR7 antagonist 71 | GPR7 antag conf 62 | MCHR1 antag 84
COc1cccc(NC(=O)COC(=O)c2c3c(nc4ccccc24)CCC(C)C3)c1 (centres undefined)	GPR7 antagonist 39 | GPR7 antag conf 26 | MCHR1 antag 63
CCc1ccc(C2CC(c3ccccc3Cl)Nc3nc(N)nn32)cc1 (centres undefined)	GPR7 antagonist 30.3 | GPR7 antag conf 42.3 | MCHR1 antag inactive
CCN(CC)CCN(C(=O)/C=C/c1cccs1)c1nc2ccc(F)cc2s1	none
O=C(Oc1cccc(NC(=O)c2ccccc2Cl)c1)c1ccc([N+](=O)[O-])cc1	GPR7 antagonist 35 | GPR7 antag conf 43 | MCHR1 antag 56
COCCNC(=S)Nc1ccc(S(=O)(=O)Nc2ncccn2)cc1	GPR7 antagonist 25.2 | GPR7 antag conf inactive | MCHR1 antag inactive
CN(Cc1cccs1)C(=O)CCCc1c[nH]c2ccccc12	GPR7 antagonist 33 | GPR7 antag conf 33 | MCHR1 antag 45
O=C(OCc1ccccc1)C1=NNC2C(=O)N(c3ccccc3)C(=O)C12 (centres undefined)	GPR7 antagonist 22.8 | GPR7 antag conf inactive | MCHR1 antag inactive
Cc1nc(C)c(C(=O)Nc2ccccc2)s1	GPR7 antagonist 22 | GPR7 antag conf inactive | MCHR1 antag inactive
CCCCC(=O)Nc1ncc(S(=O)(=O)c2ccc([N+](=O)[O-])cc2)s1	GPR7 antagonist 35, TAAR1 ag 55 | GPR7 antag conf 26 | MCHR1 antag 25
COc1ccccc1OCC(=O)Nc1c2c(nn1-c1ccccc1)CS(=O)(=O)C2	GPR7 antagonist 23 | GPR7 antag conf inactive | MCHR1 antag inactive
CCC(C)(C(=O)NC1CCCCC1)N(Cc1ccco1)C(=O)c1ccc2c(c1)OCO2 (centres undefined)	GPR7 antagonist 34 | GPR7 antag conf 34 | MCHR1 antag inactive
O=C(Cc1ccccc1Cl)Nc1cccc(S(=O)(=O)N2CCCCCC2)c1	none (no result: GPR7 antagonist)
CCc1nc2c(OCc3ccc(Cl)cc3Cl)cccn2c1N(C)C(=O)c1ccccc1F	none (no result: DAGLB inhibitor, GPR7 antagonist)
CCCCN(C(=O)c1ccccc1OCc1ccc(F)cc1)c1c(N)n(CCC)c(=O)[nH]c1=O	GPR7 antagonist 30 | GPR7 antag conf inactive | MCHR1 antag inactive
Clc1ccc(Cn2ncc3c(N4CCCC4)ncnc32)cc1	GPR7 antagonist 25 | GPR7 antag conf inactive | MCHR1 antag inactive
COc1ccc(OC)c(NC(=O)CSC2=NN3CCCC(=O)N=C3S2)c1	none
COc1ccc(C(=O)N2CCC2(C)C(=O)O)cc1C(F)(F)F (centres undefined)	none (no result: DAGLB inhibitor, GPR7 antagonist)
Cn1cccc1/C=C1\SC(=S)N(Nc2ccccc2)C1=O	GPR7 antagonist 22 | GPR7 antag conf inactive | MCHR1 antag 23
COc1ccccc1CCNC(=O)C(=O)NCC1OCCN1S(=O)(=O)c1ccc(F)cc1 (centres undefined)	GPR7 antagonist 28, TAAR1 ag 39 | GPR7 antag conf inactive | MCHR1 antag inactive
Cc1nn(-c2ccccn2)c2c1-c1nc(N)ncc1CC2	none
CCC(=O)N(CCC1(C(C)C)CCOC(C)(C)C1)C(C)c1cccs1 (centres undefined)	GPR7 antagonist 25.0 | GPR7 antag conf inactive | MCHR1 antag inactive
NC(=O)c1ncn2c(=O)n(CCCl)nnc12	none (no result: MPTP block, DAGLB inhibitor, GPR7 antagonist)
CC(C)NC(=O)OCc1c(COC(=O)NC(C)C)c([N+](=O)[O-])n2c1CCC2	none (no result: DAGLB inhibitor, GPR7 antagonist)
COc1cc(/C=C2\CC/C(=C\c3cc(OC)c(OC)c(OC)c3)C2=O)cc(OC)c1OC	none
COCCCNC(=O)COc1cc2c(c3oc(=O)c(C)c(C)c13)CCC(C)(C)O2	none
O=C(C(=O)N1CCC(CNS(=O)(=O)c2cccc3ccccc23)CC1)c1cccs1	none (no result: MPTP block, DAGLB inhibitor, GPR7 antagonist)
CCc1ccc(CN2CCC(n3nccc3NC(=O)c3ccccc3C)CC2)cc1	GPR7 antagonist 26.9 | GPR7 antag conf inactive | MCHR1 antag 26.5
CCc1ccc(CCC(=O)Nc2ccc(C(C)=O)cc2)o1	GPR7 antagonist 21 | GPR7 antag conf 27 | MCHR1 antag 35
COc1ccc2cc([C@H](C)C(=O)N(C)Cc3ccccc3N3CCCC3)ccc2c1	GPR7 antagonist 27.9 | GPR7 antag conf inactive | MCHR1 antag 49.8
Fc1ccc(-c2nnc(-c3ccc4ccccc4c3)o2)cc1	none (no result: GPR7 antagonist)
CC(C)n1nnnc1C1c2ccccc2C(=O)N1CCOc1ccccc1 (centres undefined)	none (no result: DAGLB inhibitor, GPR7 antagonist)
CCOc1ccc(C(=O)OCCN(CC)CC)cc1	none
COc1cccc(C(=O)Nc2ccccc2)c1	none
CCOC(=O)C(C(=O)N(C)Cc1ccccc1)C1CCCCC1 (centres undefined)	GPR7 antagonist 32 | GPR7 antag conf 27 | MCHR1 antag 30
N#Cc1ccc(-c2cccc3nccn23)cc1	none (no result: DAGLB inhibitor, GPR7 antagonist)
Cc1ccccc1CC1(CO)CCCN(C(=O)c2ccccc2Cl)C1 (centres undefined)	GPR7 antagonist 33.6 | GPR7 antag conf 32.1 | MCHR1 antag inactive
COC(=O)C1=C(C)N(Cc2ccccc2C(F)(F)F)C(=NCc2cc(OC)c(OC)c(OC)c2)NC1c1ccc(Cl)cc1 (centres undefined)	none (no result: MPTP block, DAGLB inhibitor, GPR7 antagonist)
Cc1ccc2c(c1)c1c(n2CC(O)CNC2CCCC2)CCCC1 (centres undefined)	GPR7 antagonist 23 | GPR7 antag conf 53 | MCHR1 antag 41
Cc1ccccc1CC1(CO)CCCN(C(=O)c2cc(Cl)ccc2F)C1 (centres undefined)	none (no result: GPR7 antagonist) | MCHR1 antag inactive
O=C(COC(=O)CSc1ccc([N+](=O)[O-])cc1)NCCCc1ccccc1	none
COC(=O)[C@]12C[C@H](CC(=O)NCc3cccs3)C(=O)N(Cc3ccc4c(c3)OCO4)C1=C[C@H](COCc1ccccc1)O[C@@H]2C	none (no result: MPTP block, DAGLB inhibitor, GPR7 antagonist)
O=C(NCC(O)CO)c1ccc2[nH]c3ccccc3c2c1 (centres undefined)	GPR7 antagonist 26 | GPR7 antag conf inactive | MCHR1 antag inactive
COc1cc(CNC2CCCC2)cc(Cl)c1OCc1ccc(F)cc1	GPR7 antagonist 26 | GPR7 antag conf 25 | MCHR1 antag 22
CC(c1ccon1)N(C)C(=O)CCc1nnc(C2(c3ccc(Cl)cc3)CCC2)o1 (centres undefined)	GPR7 antagonist 25.0 | GPR7 antag conf inactive | MCHR1 antag inactive
CCOC(=O)c1ccc(NC(=S)N2CCC(O)CC2)cc1	none
